In data set [1] the target is GABA-A receptor; anion channel. The experiment in a line: In vitro binding affinity against benzodiazepine receptor using [3H]diazepam as radioligand. In kind it is protein-complex assay.
The subject of data set [2] is Mus musculus. The experiment in a line: Anticonvulsant activity against prevention of tonic extensor seizures in 50% mice in the presence of bicuculline (ip administration). In kind it is functional. In a few lines:
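Male CD1 mice, 10 per dose, given test compound ip in 0.5% methocel (10 mL/kg). Bicuculline, 2 mg/kg sc in aqueous solution, given 30 min later, following the metrazol protocol. ED50 is the dose preventing tonic extensor seizures in 50% of mice, obtained by Finney probit analysis with 95% confidence limits.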

Data set [3] deals with Mus musculus. Kind of data set: Anticonvulsant activity against prevention of tonic extensor seizures in 50% mice in the presence of metrazole (ip administration). In kind it is functional.
Data set [4] can be described thus: Lethal dose analysed when administered intraperitoneally. The format is toxicity, organism-based. To be noted: mouse, in vivo, ip. The gist of the method: (§1)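 Acute toxicity was tested in male CD1 mice in groups of three per dose. Compounds were dispersed in 0.5% methocel and given ip at 10 mL/kg.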
For data set [5], the system named is Rattus norvegicus. The experiment in a line: In vivo minimal effective dose for anticonflict activity by intraperitoneal administration in rats by the Vogel conflict procedure. The format is functional. The note with it: ip, read-out: MED. In a few lines: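 Male Wistar rats deprived of food 24 h and water 48 h; 10 per dose given compound ip in 0.5% methocel (4 mL/kg) 30 min before test. After 15 s free drinking of sweetened milk, 0.3 mA shocks were delivered through the spout in alternating 5-s on/off cycles over 5 min; shocks counted.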

The target in data set [6] is GABA-A receptor; anion channel (Rattus norvegicus) (UniProt O09028+P15431+P18506+P18508+P19969+P20236+P23574+P23576+P28471+P28473+P30191+P62813+P63079+P63138+Q91ZM7+Q9ES14). The experiment in a line: Relative binding to GABA-A central benzodiazepine receptor in the presence and absence of 10e-4 M GABA (GABA shift). The format is protein-complex assay. In a few lines:
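Rat forebrain membranes incubated in triplicate with 0.4 nM [3H]flunitrazepam and varying ligand concentrations, with or without 0.1 mM GABA, 20 min at 37 °C. Specific binding: total minus binding with 1 μM unlabelled clonazepam. The ratio compares displacement curves obtained without versus with GABA.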

The nature of data set [7]: Lethal dose analysed in mice when administered intraperitoneally. The format is toxicity, organism-based. The note with it: mouse, in vivo, ip. In a few lines: as §1
Data set [8] concerns Mus musculus. The experiment in a line: Anticonvulsant activity against prevention of tonic extensor seizures in 50% mice in the presence of bicuculline (ip administration); 0.13-0.25. The format is functional.
For data set [9], the system named is Mus musculus. Kind of data set: Anticonvulsant activity against prevention of tonic extensor seizures in 50% mice in the presence of metrazole (ip administration); 0.11-0.28. The format is functional.

The structures appear in SMILES notation.

For orientation: Ki means the equilibrium dissociation constant of an inhibitor or competing ligand from its target. Lower therefore signals tighter binding. In turn, `Clc1nc2cc(-c3ccccc3)nnc2c2ccccc12` displayed a Ki in [1] of 6200 nM.
In general, LD50 refers to the dose at which mortality reaches 50%. High values mean lower toxicity, low ones greater toxicity. In [1], `COc1ccc(-c2cc3nc(N4CCC4)c4ccccc4c3nn2)cc1` displayed a Ki of 69.6 nM. The ED50 in [2] and in data set [3] was more than 100 mg/kg each time. The compound also showed an LD50 in data set [4] of 600 mg/kg. For the same compound, the minimal effective dose in [5] was 30 mg/kg.
On to `COc1ccc(-c2cc3nc(N4CCOCC4)c4ccccc4c3nn2)cc1`, for which the Ki in data set [1] worked out at 402 nM. Also, the ED50 in data set [2] and in [3] was more than 100 mg/kg throughout. Moreover, the LD50 in data set [4] was more than 600 mg/kg. In data set [5], the minimal effective dose is 30 mg/kg.
In data set [1], `c1ccc(-c2cc3nc(N4CCOCC4)c4ccccc4c3nn2)cc1` showed a Ki of 152 nM. Also, the ED50 in [2] and in data set [3] was more than 50 mg/kg each time. This compound showed a 50% lethal dose (LD50) in data set [4] of 200 mg/kg. Further, the minimal effective dose in data set [5] worked out at 15 mg/kg. In addition, in data set [6], the GABA ratio was 1.4.
In data set [1], `COCCN(CCOC)c1nc2cc(-c3ccc(OC)cc3)nnc2c2ccccc12` came in with a Ki of 1180 nM. For the same compound, the ED50 in data set [2] and in [3] was more than 100 mg/kg in each case. For the same compound, the LD50 in data set [4] is more than 600 mg/kg. Also, the minimal effective dose in data set [5] was 10 mg/kg. Moreover, the GABA ratio in data set [6] stood at 2.
For the compound `CC(O)CN(C)c1nc2cc(-c3ccc(Cl)cc3)nnc2c2ccccc12` (centres undefined), the Ki in data set [1] came out at 17800 nM.
In data set [1], `Cc1cc2nc(N3CCCC3)c3ccccc3c2nn1` yielded an inhibition constant (Ki) of 245 nM. Besides, the ED50 in [2] and in data set [3] was more than 50 mg/kg in each case. The LD50 in data set [7] amounted to 200 mg/kg. Further, the minimal effective dose in data set [5] was 20 mg/kg. For the same compound, the GABA ratio in data set [6] was found to be 1.
The compound `COCCN(CCOC)c1nc2cc(-c3ccc(Cl)cc3)nnc2c2ccccc12` had a Ki in [1] of 32500 nM.
Regarding `CN(C)c1nc2cc(-c3ccccc3)nnc2c2ccccc12`, affinity in data set [1] was put at a Ki of 28.4 nM. Besides, the ED50 in data set [2] and in data set [3] was more than 100 mg/kg throughout. Further, the LD50 in data set [4] was more than 600 mg/kg. Further, the minimal effective dose in data set [5] is 10 mg/kg. The GABA ratio in data set [6] is 1.2.
In turn, `COc1ccc(-c2cc3nc(N(C)CC(C)O)c4ccccc4c3nn2)cc1` (centres undefined) came in with a Ki in [1] of 221 nM. For the same compound, the ED50 in [2] and in data set [3] was more than 100 mg/kg in each case. The compound also registered an LD50 in data set [4] of more than 600 mg/kg. Besides, the minimal effective dose in data set [5] came out at 30 mg/kg. For the same compound, the GABA ratio in data set [6] stood at 1.4.
Regarding `CC(O)CN(C)c1nc2cc(-c3ccccc3)nnc2c2ccccc12` (centres undefined), the Ki in [1] was 136 nM. The ED50 in data set [2] and in data set [3] was more than 50 mg/kg each time. Further, the LD50 in data set [4] was found to be 300 mg/kg. The minimal effective dose in data set [5] came out at 30 mg/kg. In addition, the GABA ratio in [6] stood at 1.4.
The compound `COc1ccc(-c2cc3nc(N(C)C)c4ccccc4c3nn2)cc1` had a Ki in [1] of 63.3 nM. The ED50 in [2] and in data set [3] was more than 100 mg/kg in each case. In data set [4], this compound registered a 50% lethal dose (LD50) of more than 600 mg/kg. In addition, in data set [5], the minimal effective dose stood at 10 mg/kg. Also, the GABA ratio in data set [6] came out at 1.7.
In data set [1], `c1ccc(-c2cc3ncc4ccccc4c3nn2)cc1` registered a Ki of 4000 nM.
Consider `COc1ccc(-c2cc3nc(N4CCCC4)c4ccccc4c3nn2)cc1`, for which the affinity in data set [1], expressed as Ki, was 18.7 nM. The ED50 in data set [2] and in [3] was more than 100 mg/kg throughout. In addition, in data set [4], the LD50 was more than 600 mg/kg. Besides, the minimal effective dose in [5] is 20 mg/kg.
With `CN1C(=O)CN=C(c2ccccc2)c2cc(Cl)ccc21` [DIAZEPAM], the ED50 in data set [8] was 0.18%; in data set [9] it was 0.2%. The minimal effective dose in data set [5] was found to be 0.5 mg/kg.
On to `Clc1ccc(-c2cc3nc(N4CCCC4)c4ccccc4c3nn2)cc1`, for which the Ki in data set [1] was 3480 nM.
In data set [1], `Oc1nc2cc(-c3ccccc3)nnc2c2ccccc12` registered a Ki of 1700 nM.
Compound `CN(C)c1nc2cc(-c3ccc(Cl)cc3)nnc2c2ccccc12` came in with a Ki in [1] of 9300 nM.
Compound `COc1ccc(-c2cc3nc(N4CCCCC4)c4ccccc4c3nn2)cc1` came in with a Ki in data set [1] of 658 nM. The ED50 in [2] and in data set [3] was more than 100 mg/kg in each case. This compound also had a median lethal dose (LD50) in data set [4] of more than 600 mg/kg. Also, the minimal effective dose in [5] turned out to be 10 mg/kg.
Consider `Cc1nnc2ccc(-c3cccc(C(F)(F)F)c3)nn12` [CI-218872], for which the Ki in [1] amounted to 198 nM.
On to `CN1CCN=C(c2ccccc2)c2cc(Cl)ccc21` [MEDAZEPAM], for which the inhibitory constant (Ki) in [1] was determined as 528 nM. In data set [6], the GABA ratio is 1.9.
`CCN(C)c1nc2cc(-c3ccccc3)nnc2c2ccccc12` had a Ki in [1] of 65.2 nM. Besides, the ED50 in [2] and in data set [3] was more than 50 mg/kg each time. For the same compound, the median lethal dose (LD50) in [4] was found to be 300 mg/kg. For the same compound, in data set [5], the minimal effective dose worked out at 10 mg/kg. Besides, the GABA ratio in data set [6] is 1.5.
`CCOc1nc2cc(-c3ccccc3)nnc2c2ccccc12`: the Ki in data set [1] was determined as 1500 nM.
As to `c1ccc(-c2cc3nc(N4CCCC4)c4ccccc4c3nn2)cc1`, affinity in [1] was put at a Ki of 11.4 nM. In addition, the ED50 in data set [2] and in data set [3] was more than 50 mg/kg in each case. This compound also displayed an LD50 in data set [4] of 300 mg/kg. The minimal effective dose in data set [5] was 5 mg/kg. Besides, the GABA ratio in [6] turned out to be 1.6.
`CC(C)Oc1nc2cc(-c3ccccc3)nnc2c2ccccc12` came in with a Ki in data set [1] of 1900 nM.
